Experiments:
[1] = biological target: T1, Calcium/calmodulin-dependent protein kinase type IV (Homo sapiens) (UniProt Q16566); assay: Inhibition of CaMK4 in human SKCO1 cells at 1 uM after 4 hrs using biotin labeled DLKPENLLYATPAPDAPLK probe by mass-spectrometric analysis relative to control; type: cell-based
T1 sequence (whole entry): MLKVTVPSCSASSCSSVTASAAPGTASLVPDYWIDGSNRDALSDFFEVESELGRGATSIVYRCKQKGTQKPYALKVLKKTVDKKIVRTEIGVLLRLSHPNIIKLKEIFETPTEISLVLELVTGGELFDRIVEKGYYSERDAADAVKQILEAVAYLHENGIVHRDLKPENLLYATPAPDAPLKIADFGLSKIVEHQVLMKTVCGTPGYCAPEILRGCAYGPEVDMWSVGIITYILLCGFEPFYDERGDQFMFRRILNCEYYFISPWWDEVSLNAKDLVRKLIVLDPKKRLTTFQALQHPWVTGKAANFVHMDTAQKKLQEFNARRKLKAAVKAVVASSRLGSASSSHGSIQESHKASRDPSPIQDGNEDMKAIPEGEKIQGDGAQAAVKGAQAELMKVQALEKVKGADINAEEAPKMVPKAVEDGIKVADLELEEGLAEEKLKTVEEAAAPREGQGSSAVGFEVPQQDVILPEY

[2] = biological target: Cyclin-dependent kinase 1 (Homo sapiens) (UniProt P06493); assay: Inhibition of CDC2 in human SKCO1 cells at 1 uM after 4 hrs using biotin labeled DLKPQNLLIDDK probe by mass-spectrometric analysis relative to control; type: cell-based
Cyclin-dependent kinase 1 (Homo sapiens), sequence (P06493 whole entry, looked up): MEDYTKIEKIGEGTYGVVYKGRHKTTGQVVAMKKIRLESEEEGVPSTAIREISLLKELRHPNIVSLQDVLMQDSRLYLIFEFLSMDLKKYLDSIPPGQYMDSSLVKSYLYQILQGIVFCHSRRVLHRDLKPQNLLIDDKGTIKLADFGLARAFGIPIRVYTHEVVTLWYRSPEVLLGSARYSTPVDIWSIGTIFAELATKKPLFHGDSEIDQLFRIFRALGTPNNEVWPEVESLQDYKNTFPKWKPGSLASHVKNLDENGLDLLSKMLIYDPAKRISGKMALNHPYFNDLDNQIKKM

[3] = biological target: Cyclin-dependent kinase 7 (Homo sapiens) (UniProt P50613); assay: Inhibition of CDK7 in human SKCO1 cells at 1 uM after 4 hrs using biotin labeled DLKPNNLLLDENGVLK probe by mass-spectrometric analysis relative to control; type: cell-based
[4] = biological target: Epidermal growth factor receptor (Homo sapiens) (UniProt P00533); assay: Inhibition of EGFR in human SKCO1 cells at 1 uM after 4 hrs using biotin labeled IPVAIKELR probe by mass-spectrometric analysis relative to control; type: cell-based
Epidermal growth factor receptor (Homo sapiens), sequence (P00533 whole entry): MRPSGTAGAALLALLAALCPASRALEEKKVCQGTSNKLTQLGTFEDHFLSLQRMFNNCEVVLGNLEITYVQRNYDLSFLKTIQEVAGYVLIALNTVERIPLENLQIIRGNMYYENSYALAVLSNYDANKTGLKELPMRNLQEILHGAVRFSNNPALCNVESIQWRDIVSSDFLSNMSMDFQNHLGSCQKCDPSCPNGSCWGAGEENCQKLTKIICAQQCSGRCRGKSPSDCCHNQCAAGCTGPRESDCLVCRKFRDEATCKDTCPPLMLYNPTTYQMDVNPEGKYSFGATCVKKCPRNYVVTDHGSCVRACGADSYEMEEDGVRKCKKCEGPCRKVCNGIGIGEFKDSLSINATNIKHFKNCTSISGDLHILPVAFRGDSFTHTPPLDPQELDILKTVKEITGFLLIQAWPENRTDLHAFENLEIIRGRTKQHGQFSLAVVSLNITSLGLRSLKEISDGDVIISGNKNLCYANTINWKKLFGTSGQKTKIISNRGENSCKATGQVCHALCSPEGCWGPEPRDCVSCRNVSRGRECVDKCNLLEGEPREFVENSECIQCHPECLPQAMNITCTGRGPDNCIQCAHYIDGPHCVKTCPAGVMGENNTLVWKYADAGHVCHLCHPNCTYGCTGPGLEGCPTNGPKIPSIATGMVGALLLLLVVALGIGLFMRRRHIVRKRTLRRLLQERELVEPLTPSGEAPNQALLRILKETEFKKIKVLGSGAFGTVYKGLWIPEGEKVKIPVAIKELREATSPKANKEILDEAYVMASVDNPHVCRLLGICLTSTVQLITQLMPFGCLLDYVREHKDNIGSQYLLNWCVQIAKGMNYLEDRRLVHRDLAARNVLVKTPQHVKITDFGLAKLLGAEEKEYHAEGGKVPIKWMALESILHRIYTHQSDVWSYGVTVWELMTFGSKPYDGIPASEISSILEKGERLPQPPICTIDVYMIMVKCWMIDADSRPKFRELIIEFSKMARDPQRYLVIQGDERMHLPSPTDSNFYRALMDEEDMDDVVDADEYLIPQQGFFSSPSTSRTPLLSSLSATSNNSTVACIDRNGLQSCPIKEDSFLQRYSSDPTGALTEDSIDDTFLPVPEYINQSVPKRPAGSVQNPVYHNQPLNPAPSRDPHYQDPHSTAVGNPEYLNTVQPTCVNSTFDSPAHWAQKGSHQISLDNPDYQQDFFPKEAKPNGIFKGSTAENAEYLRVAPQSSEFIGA

[5] = biological target: Fibroblast growth factor receptor 1 (Homo sapiens) (UniProt P11362); assay: Inhibition of FGFR1 in human SKCO1 cells at 1 uM after 4 hrs using biotin labeled VAVKMLK probe by mass-spectrometric analysis relative to control; type: cell-based; settings: pooled result: one value given for 4 cell lines, strains, targets or settings
[6] = biological target: Tyrosine-protein kinase Lyn (Homo sapiens) (UniProt P07948); assay: Inhibition of LYN in human SKCO1 cells at 1 uM after 4 hrs using biotin labeled VAVKTLKPGTMSVQAFLEEANLMK probe by mass-spectrometric analysis relative to control; type: cell-based
Tyrosine-protein kinase Lyn (Homo sapiens), sequence (P07948 2-512 limits assumed): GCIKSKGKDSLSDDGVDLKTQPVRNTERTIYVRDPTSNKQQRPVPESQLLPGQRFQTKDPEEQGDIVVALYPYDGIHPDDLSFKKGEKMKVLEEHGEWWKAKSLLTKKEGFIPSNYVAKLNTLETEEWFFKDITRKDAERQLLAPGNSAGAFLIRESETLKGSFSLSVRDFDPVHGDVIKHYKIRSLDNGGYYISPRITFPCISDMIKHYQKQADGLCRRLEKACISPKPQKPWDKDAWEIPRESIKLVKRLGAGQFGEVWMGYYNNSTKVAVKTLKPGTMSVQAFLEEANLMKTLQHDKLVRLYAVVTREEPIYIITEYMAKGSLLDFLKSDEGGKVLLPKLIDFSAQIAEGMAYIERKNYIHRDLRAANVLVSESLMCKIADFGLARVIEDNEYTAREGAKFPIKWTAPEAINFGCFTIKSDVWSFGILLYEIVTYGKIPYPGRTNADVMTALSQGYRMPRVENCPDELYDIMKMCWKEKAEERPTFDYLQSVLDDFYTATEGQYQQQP

[7] = biological target: Mitogen-activated protein kinase kinase kinase 1 (Homo sapiens) (UniProt Q13233); assay: Inhibition of MAP3K1 in human SKCO1 cells at 1 uM after 4 hrs using biotin labeled DVKGANLLIDSTGQR probe by mass-spectrometric analysis relative to control; type: cell-based
Mitogen-activated protein kinase kinase kinase 1 (Homo sapiens), sequence (Q13233 whole entry): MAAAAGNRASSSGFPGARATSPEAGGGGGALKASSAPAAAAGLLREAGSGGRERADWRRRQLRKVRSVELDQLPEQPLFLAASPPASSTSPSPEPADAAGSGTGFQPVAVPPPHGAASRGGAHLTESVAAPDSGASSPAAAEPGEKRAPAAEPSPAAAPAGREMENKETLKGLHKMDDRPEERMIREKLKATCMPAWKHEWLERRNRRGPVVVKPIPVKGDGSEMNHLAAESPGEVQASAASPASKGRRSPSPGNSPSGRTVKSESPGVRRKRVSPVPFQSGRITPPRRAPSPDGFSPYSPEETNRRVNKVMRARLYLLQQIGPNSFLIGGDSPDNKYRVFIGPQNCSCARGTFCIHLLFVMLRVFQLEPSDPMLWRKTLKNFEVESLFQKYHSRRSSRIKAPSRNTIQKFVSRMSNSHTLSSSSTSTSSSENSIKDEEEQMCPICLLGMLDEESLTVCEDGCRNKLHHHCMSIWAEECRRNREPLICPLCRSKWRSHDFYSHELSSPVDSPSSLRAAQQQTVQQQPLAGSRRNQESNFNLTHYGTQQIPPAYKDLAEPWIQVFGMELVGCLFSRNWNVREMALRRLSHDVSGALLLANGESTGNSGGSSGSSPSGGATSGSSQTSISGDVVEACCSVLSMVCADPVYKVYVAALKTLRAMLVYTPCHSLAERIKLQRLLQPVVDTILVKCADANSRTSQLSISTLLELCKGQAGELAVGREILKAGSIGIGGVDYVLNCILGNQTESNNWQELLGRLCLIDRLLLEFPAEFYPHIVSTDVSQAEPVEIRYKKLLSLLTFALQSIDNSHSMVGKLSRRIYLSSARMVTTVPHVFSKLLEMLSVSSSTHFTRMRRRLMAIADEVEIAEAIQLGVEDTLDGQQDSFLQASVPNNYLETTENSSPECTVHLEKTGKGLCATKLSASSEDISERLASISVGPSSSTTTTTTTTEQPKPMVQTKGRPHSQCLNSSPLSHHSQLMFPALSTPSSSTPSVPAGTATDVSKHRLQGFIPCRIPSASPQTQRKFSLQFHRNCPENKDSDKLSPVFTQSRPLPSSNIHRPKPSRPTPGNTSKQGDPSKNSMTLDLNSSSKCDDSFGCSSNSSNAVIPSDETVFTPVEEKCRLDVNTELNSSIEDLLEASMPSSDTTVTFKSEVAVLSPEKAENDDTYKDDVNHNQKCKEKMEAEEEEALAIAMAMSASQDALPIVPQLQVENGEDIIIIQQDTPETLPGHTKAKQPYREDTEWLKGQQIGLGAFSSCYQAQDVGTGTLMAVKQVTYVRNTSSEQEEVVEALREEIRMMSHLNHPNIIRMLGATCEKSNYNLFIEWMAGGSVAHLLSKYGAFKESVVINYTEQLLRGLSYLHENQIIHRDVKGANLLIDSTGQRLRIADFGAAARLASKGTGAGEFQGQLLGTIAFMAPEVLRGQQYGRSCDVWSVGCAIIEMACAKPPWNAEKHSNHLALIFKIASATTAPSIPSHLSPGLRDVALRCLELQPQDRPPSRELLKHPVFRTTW

[8] = biological target: Microtubule-associated serine/threonine-protein kinase 3 (Homo sapiens) (UniProt O60307); assay: Inhibition of MAST3 in human SKCO1 cells at 1 uM after 4 hrs using biotin labeled DLKPDNLLITSLGHIK probe by mass-spectrometric analysis relative to control; type: cell-based
[9] = biological target: Cyclin-dependent kinase 16 (Homo sapiens) (UniProt Q00536); assay: Inhibition of PCTAIRE1 in human SKCO1 cells at 1 uM after 4 hrs using biotin labeled DLKPQNLLINER probe by mass-spectrometric analysis relative to control; type: cell-based
Summary of the method: (§1)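 Live SK-CO-1 cells exposed to compound at 1 μM or DMSO for 4 h (KiNativ). Lysates then labeled with lysine-reactive ATP/ADP-biotin probe, and probe-labeled kinase peptides quantified by mass spectrometry. Percent inhibition of probe-dependent recovery calculated relative to DMSO-treated cells.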

[10] = biological target: Cyclin-dependent kinase 17 (Homo sapiens) (UniProt Q00537); assay: Inhibition of PCTAIRE2 in human SKCO1 cells at 1 uM after 4 hrs using biotin labeled SKLTENLVALKEIR probe by mass-spectrometric analysis relative to control; type: cell-based; summary of the method: as §1
Cyclin-dependent kinase 17 (Homo sapiens), sequence (Q00537 whole entry, looked up): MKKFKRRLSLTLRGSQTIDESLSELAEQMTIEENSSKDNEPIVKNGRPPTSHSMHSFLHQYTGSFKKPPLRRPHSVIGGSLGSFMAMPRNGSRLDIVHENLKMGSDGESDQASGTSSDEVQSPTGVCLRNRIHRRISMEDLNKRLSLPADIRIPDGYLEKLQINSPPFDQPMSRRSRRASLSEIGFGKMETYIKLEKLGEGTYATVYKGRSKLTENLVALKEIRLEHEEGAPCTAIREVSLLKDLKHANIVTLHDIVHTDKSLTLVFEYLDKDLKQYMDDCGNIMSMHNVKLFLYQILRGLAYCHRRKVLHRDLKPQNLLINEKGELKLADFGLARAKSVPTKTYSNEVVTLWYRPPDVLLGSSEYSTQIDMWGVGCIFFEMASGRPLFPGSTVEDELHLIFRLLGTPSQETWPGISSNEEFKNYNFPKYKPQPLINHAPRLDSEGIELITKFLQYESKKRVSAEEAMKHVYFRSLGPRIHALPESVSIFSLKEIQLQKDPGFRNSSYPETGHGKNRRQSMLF

[11] = biological target: Cyclin-dependent kinase 15 (Homo sapiens) (UniProt Q96Q40); assay: Inhibition of PFTAIRE2 in human SKCO1 cells at 1 uM after 4 hrs using biotin labeled DLKPQNLLISHLGELK probe by mass-spectrometric analysis relative to control; type: cell-based; summary of the method: as §1
[12] = biological target: Phosphatidylinositol 4-kinase beta (Homo sapiens) (UniProt Q9UBF8); assay: Inhibition of PI4KB in human SKCO1 cells at 1 uM after 4 hrs using biotin labeled VPHTQAVVLNSKDK probe by mass-spectrometric analysis relative to control; type: cell-based; summary of the method: as §1
[13] = biological target: Serine/threonine-protein kinase SMG1 (Homo sapiens) (UniProt Q96Q15); assay: Inhibition of SMG1 in human SKCO1 cells at 1 uM after 4 hrs using biotin labeled DTVTIHSVGGTITILPTKTKPK probe by mass-spectrometric analysis relative to control; type: cell-based; summary of the method: as §1
[14] = biological target: Serine/threonine-protein kinase tousled-like 2 (Homo sapiens) (UniProt Q86UE8); assay: Inhibition of TLK2 in human SKCO1 cells at 1 uM after 4 hrs using biotin labeled YLNEIKPPIIHYDLKPGNILLVNGTACEIK probe by mass-spectrometric analysis relative to control; type: cell-based; summary of the method: as §1
Serine/threonine-protein kinase tousled-like 2 (Homo sapiens), sequence (Q86UE8 whole entry, looked up): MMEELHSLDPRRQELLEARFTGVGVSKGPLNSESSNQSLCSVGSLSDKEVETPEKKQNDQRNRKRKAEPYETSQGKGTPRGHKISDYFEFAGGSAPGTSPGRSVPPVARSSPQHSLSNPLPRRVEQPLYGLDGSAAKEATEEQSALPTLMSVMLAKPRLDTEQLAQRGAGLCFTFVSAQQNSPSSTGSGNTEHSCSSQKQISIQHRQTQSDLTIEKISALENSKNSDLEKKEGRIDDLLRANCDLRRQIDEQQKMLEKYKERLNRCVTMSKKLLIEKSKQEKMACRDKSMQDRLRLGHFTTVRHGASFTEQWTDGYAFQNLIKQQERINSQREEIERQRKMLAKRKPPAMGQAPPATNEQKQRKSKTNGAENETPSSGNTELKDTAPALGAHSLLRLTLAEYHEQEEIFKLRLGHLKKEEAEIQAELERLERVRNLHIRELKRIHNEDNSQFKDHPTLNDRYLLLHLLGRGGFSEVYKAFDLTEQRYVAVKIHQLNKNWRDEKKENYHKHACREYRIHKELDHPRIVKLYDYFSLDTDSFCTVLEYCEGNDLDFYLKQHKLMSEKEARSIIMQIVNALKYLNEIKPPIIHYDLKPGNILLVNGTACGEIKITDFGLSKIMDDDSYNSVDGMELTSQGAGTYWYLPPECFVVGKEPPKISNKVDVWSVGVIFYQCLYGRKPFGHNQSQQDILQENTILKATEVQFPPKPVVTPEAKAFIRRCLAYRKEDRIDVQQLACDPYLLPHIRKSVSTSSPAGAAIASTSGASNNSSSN

[15] = biological target: STE20-like serine/threonine-protein kinase SLK (Homo sapiens) (UniProt Q9H2G2); assay: Inhibition of SLK in human SKCO1 cells at 1 uM after 4 hrs using biotin labeled DLKAGNILFTLDGDIK probe by mass-spectrometric analysis relative to control

| SMILES | inhibition [1] [%] | inhibition [2] [%] | inhibition [3] [%] | inhibition [4] [%] | inhibition [5] [%] | inhibition [6] [%] | inhibition [7] [%] | inhibition [8] [%] | inhibition [9] [%] | inhibition [10] [%] | inhibition [11] [%] | inhibition [12] [%] | inhibition [13] [%] | inhibition [14] [%] | inhibition [15] [%] |
| --- | --- | --- | --- | --- | --- | --- | --- | --- | --- | --- | --- | --- | --- | --- | --- |
| C=CC(=O)Nc1ccccc1Nc1nc(Nc2ccc(N3CCN(C)CC3)cc2)ncc1Cl | -2.6 | 47.7 | 31.5 | 46.2 | 33.7 | 16.5 | 78.5 | 13.2 | -3.2 | 3.7 | 41.5 | 14.7 | 0.8 | -2.7 | 76.3 |
| COc1cc(O)c2c(c1)/C=C/C[C@H](O)[C@H](O)C(=O)/C=C\C[C@H](C)OC2=O | 30.6 | 46.6 | -3.7 | 6.2 | 18.4 | -5.1 | 51.4 | 39.2 | -6.3 | 21.2 | 31.8 | 21.8 | -8.2 | -1.8 | 66 |
| C=CC(=O)Nc1ccccc1Oc1nc(Nc2cnn(CCOC)c2)ncc1Cl | -7.4 | 33.1 | 9.5 | 17.1 | 7.6 | 2.8 | 59.7 | 30.6 | -5.9 | 21.9 | 22.8 | 27.2 | 16.4 | 3.8 | 61.2 |

Reference: ChEMBL document CHEMBL4118021, “Studies of TAK1-centered polypharmacology with novel covalent TAK1 inhibitors” (Bioorg Med Chem, 2017)
